DENV2 CPE rescue: inhibitors of DENV2 cytopathic effect, primary screen, cell-based, plate reader, single concentration; 350,000 compounds, 1.7% hits; CPE inhibition, % at 9.99 µM; DENV2-infected cells, cytopathic effect rescue; in the data active = CPE inhibition above about 20%, passing the limit was not always enough; inconclusive = no clear call, values can overlap the other calls; tested in BHK-21 cells;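 note: 0% = median of neutral control wells and 100% = median of positive control wells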
miR-122 sensor: miR-122 Renilla sensor signal increase in Huh7, primary screen, miR-122 inhibitor project, cell-based, single point, plate reader | 340,000 compounds, 0.3% hits | Huh7 miR-122 Renilla luciferase sensor, 48 h; neutral wells = 0, positive control = 100 | AID 602342, 2012 | activation (reporter increase), % at 12.5 µM;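 active = mean replicate activation score at least 90 and every replicate individually at or above 90; inconclusive = only one of the two criteria met; inactive = neither criterion met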;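 note: higher luciferase means less miR-122 activity so hits act as miR-122 inhibitors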
GSIS activator: GLuc luminescence reporter in INS-1E cells, primary screen for activators of glucose-dependent secretion of insulin | INS-1E GLuc reporter insulin secretion, 2-3 h | activation, % at 16.6 µM | 370,000 compounds, 0.61% hits;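 active = lowest replicate activation of at least 40%, so every replicate reaches that level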;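 note: 0% = median of neutral control wells and 100% = median of IBMX positive control wells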
ERAP1 HTS inh: human ERAP1 aminopeptidase inhibitors, primary screen, biochemical, single point, plate reader; inhibition, % at 10.7 µM; recombinant ERAP1, Leu-AMC fluorescence, 60 min; 340,000 compounds, 0.15% hits; Endoplasmic reticulum aminopeptidase 1 (Homo sapiens), Q9NZ08;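 active = mean replicate inhibition of at least 30%, or all replicates individually reaching that 30% level; inactive = mean below 30% and not every replicate reaching it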;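 note: 0% = neutral control wells and 100% = L-leucinethiol positive control wells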
E-sel inducer: E-selectin induction in HUVECs, primary screen, imaging, HUVEC, immunofluorescence imaging, single point; activation, % at 7.58 µM; AID 686992, 2013; 260,000 compounds, 0.37% hits; normalized: neutral wells 0, TNF-alpha wells 100; P16581;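 active = mean E-selectin-positive cell signal at least 10% of the positive control, reached in at least 60% of replicates, without over 20% cell loss; inconclusive = no rule given, readout overlaps actives, possibly toxicity-flagged; inactive = the rest, including those meeting only one limit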
Target sequence (P16581 whole entry, looked up): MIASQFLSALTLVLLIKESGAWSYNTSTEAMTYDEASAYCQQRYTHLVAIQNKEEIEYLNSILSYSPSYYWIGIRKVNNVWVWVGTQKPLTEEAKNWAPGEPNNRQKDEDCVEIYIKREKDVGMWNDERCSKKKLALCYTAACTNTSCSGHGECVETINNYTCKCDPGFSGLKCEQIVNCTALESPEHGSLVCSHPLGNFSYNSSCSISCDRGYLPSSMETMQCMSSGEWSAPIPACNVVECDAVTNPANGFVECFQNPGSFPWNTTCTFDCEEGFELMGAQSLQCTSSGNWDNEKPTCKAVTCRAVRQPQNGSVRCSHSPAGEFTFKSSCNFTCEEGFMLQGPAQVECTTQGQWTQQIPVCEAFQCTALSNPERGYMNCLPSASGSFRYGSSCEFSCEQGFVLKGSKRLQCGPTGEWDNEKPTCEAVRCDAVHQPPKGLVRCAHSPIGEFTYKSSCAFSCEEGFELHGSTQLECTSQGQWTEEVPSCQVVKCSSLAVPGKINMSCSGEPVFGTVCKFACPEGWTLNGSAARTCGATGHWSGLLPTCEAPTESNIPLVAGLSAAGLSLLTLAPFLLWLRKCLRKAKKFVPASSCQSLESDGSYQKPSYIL
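Test system: HUVEC; input: 3,000 HUVEC/well; measured by: immunofluorescence imaging; read-out: % PE-positive cells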
F508del corr: F508del CFTR correction, initial screen, CFBE line, single point. activity (quench increase), % at 7.58 µM. AID 720511, 2013. CFBE cells, YFP halide quenching; stimulated with forskolin plus potentiator P3; % fluorescence drop versus neutral controls. 350,000 compounds, 0.36% hits;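 active = mean added fluorescence quench of at least 8% versus neutral control, with both replicates also reaching 8%; inconclusive = only one of the mean or replicate conditions met; inactive = mean below 8% and not both replicates reaching 8%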;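 note: cells transiently co-express mutant CFTR-F508del with the halide-sensitive YFP; corrector assay measuring rescue of mutant channel to the surface after 24 h compound exposure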
* marks the source's active call; other numbers are inactive results; ? = inconclusive; · = no result given; [ ] = dose if it differs, or a comment. Rows were chosen to be rich in hits. Some 2.6% of all compounds tested hit in one or more screens of this group.

SMILES	DENV2 CPE rescue	miR-122 sensor	GSIS activator	ERAP1 HTS inh	E-sel inducer	F508del corr
CCC(=O)N1CC2(C1)[C@@H](c1ccccc1)[C@@H](CO)N2Cc1ccccc1F	23.7*	·	22.1	-3.1	0.4	1.9
COc1ccc(S(=O)(=O)Nc2ccc3c(c2)C(=O)N([C@@H](C)CO)C[C@@H](C)[C@@H](CN(C)C(=O)Nc2cccc4ccccc24)OCCCC[C@H](C)O3)cc1	1.7	5.1[16.7 µM]	-4.0	·	0.0	1.8
COc1ccc(NC(=O)Nc2ccc3c(c2)C(=O)N([C@@H](C)CO)C[C@H](C)[C@@H](CN(C)C(=O)NC(C)C)O3)cc1	-7.1	-4.0[16.7 µM]	-2.2	-0.3	-0.1	-0.4
Cc1ccc(C)c(OCCCCN2CCCCC2)c1	55.2*	4.1	4.1	0.4	·	0.6
CCCCN(C(=O)c1ccc([N+](=O)[O-])o1)c1c(N)n(CC(C)C)c(=O)[nH]c1=O	2.0	·	20.2	87.1*	-0.3	0.0
N#CC1=C(N)OC2=C(CCc3ccccc32)C1c1ccccc1Cl (stereo not drawn)	1.5	18.4	7.2	-4.0	·	10.5*
COc1cccc(CN(C)S(=O)(=O)c2cccs2)c1	24.8*	·	7.6	-1.2	0.0	0.6
Cc1noc(C)c1S(=O)(=O)N(C)C[C@H]1OCCCC[C@@H](C)Oc2ccc(NC(=O)Nc3ccc4c(c3)OCO4)cc2C(=O)N([C@@H](C)CO)C[C@H]1C	86.5*	-17.2[16.7 µM]	-11.3	·	0.0	-1.2
COc1cccc(/C=N/Nc2nccnc2Cl)c1O	·	9.8	-2.0	-1.1	·	3.2
Cc1ccc(C2=NOC(C)(c3nnc(-c4ccncc4)o3)C2)cc1 (stereo not drawn)	58.1*	·	0.0	-2.0	0.0	2.3
Cc1cccc(S(=O)(=O)N2CCCCN3[C@H](CO)[C@H](c4ccc(-c5cccnc5)cc4)[C@@H]3C2)c1	47.4*	29.8[16.7 µM]	3.0	-1.8	0.1	-0.7
COc1ccc(-c2nnc3n2CCCCC3)cc1OC	-7.6	-3.3	-0.6	-0.2	35.5*	-2.7
O=C(C[C@@H]1CC[C@H](NC(=O)NC2CCCCC2)[C@H](CO)O1)NCc1ccc(Cl)cc1	-0.4	·	13.0	1.7	-0.2	1.2
C[C@H](CO)N1C[C@H](C)[C@@H](CN(C)S(C)(=O)=O)Oc2c(NC(=O)CCC(F)(F)F)cccc2C1=O	·	·	22.6	·	·	·
c1ccc(-c2csc(NC3=NCCCCC3)n2)cc1	0.3	0.9	3.4	-0.4	-0.2	10.6*
C[C@@H]1CN([C@@H](C)CO)C(=O)c2cc(NC(=O)Cc3ccccc3)ccc2O[C@H]1CN(C)C(=O)NC1CCCCC1	-5.3	-1.7[16.7 µM]	-2.7	4.7	-5.2	1.5
Cc1ccccc1CN(C)C[C@H]1OCc2cn(nn2)CCCC(=O)N([C@@H](C)CO)C[C@@H]1C	7.6	0.4[16.7 µM]	-1.4	-0.2	0.0	-4.8
C[C@H](CO)N1C[C@H](C)[C@H](CN(C)C(=O)c2ccc(F)cc2)OCc2ccccc2-c2c(n(C)c3ccccc23)C1=O	-4.3	·	-21.8	2.5	-0.4	3.7
CS(=O)(=O)c1ncc(Cl)c(C(=O)Nc2ccc(OC(F)F)cc2)n1	·	·	58.6*	-0.1	·	·
CCOC(=O)c1c(C)[nH]c(C(=O)N/N=C\c2ccccc2O)c1C	-17.7	1.8	-11.8	-1.2	·	21.5*
O=C(NCC(c1ccco1)N1CCc2ccccc21)c1c(F)cccc1F (stereo not drawn)	63.5*	-1.3	34.2	4.2	0.5	-0.4
N[C@H]1CC[C@H](CCn2cc(C3CC3)nn2)O[C@@H]1CO	14.4	·	8.4	3.0	0.1	5.4
C[C@@H]1CN(C)C(=O)c2cc(N(C)C)ccc2O[C@@H]1CN(C)C(=O)OC(C)(C)C	·	·	1.3	·	·	·
C=CCn1c(SCC(=O)N2CCOCC2)nc2c([nH]c3ccccc32)c1=O	-2.2	5.8	43.2*	-2.5	0.0	1.9
CC(C)NC(=O)N1CC2(C1)[C@H](c1ccccc1)[C@H](CO)N2C(=O)C1CCC1	2.1	·	11.2	2.0	0.0	1.6
SMILES	DENV2 CPE rescue	miR-122 sensor	GSIS activator	ERAP1 HTS inh	E-sel inducer	F508del corr
CCCC(=O)N1CC2(CN(C(=O)C3CC3)C2)c2c(n(C)c3cc(OC)ccc23)[C@H]1CO	11.9	·	-4.8	0.5	0.0	-4.2
CC(C)C[C@@H]1NC(=O)[C@@H]2C[C@H](C(=O)NCc3ccc(F)cc3)[C@H](c3ccc(O)cc3)N2C1=O	9.2	·	·	3.5	·	2.7
O=S1(=O)CC(O)C(O)CS1 (stereo not drawn)	-4.9	·	-3.5	65.2*	0.3	-3.3
C[C@H](CO)N1C[C@H](C)[C@@H](CN(C)Cc2ccc(Cl)c(Cl)c2)OCCCC[C@H](C)Oc2ccc(NC(=O)Nc3cccc4ccccc34)cc2C1=O	33.1*	29.1[16.7 µM]	13.8	0.3	0.6	-1.5
CC(C)CC#Cc1ccc2c(c1)O[C@@H](CN(C)C(=O)C1CC1)[C@H](C)CN([C@H](C)CO)S2(=O)=O	·	7.7[16.7 µM]	-13.5	·	-0.4	0.2
O=C(/C=C/c1ccco1)NC(=S)Nc1cccc(-c2nc3ccccc3o2)c1	·	130.5*	·	·	·	·
C[C@@H]1CCCCO[C@@H](CN(C)C(=O)c2ccccc2)[C@H](C)CN([C@H](C)CO)C(=O)c2cc(NC(=O)Nc3ccc4c(c3)OCO4)ccc2O1	9.6	-9.0[16.7 µM]	-9.8	-3.7	-0.1	-1.0
CC(C)NC(=O)Nc1cccc2c1O[C@@H](CN(C)S(C)(=O)=O)[C@@H](C)CN(C)C2=O	·	·	8.3	·	·	·
